# Measurements taken from ChEMBL document CHEMBL1137436, “Development of Tyrocidine A analogues with improved antibacterial activity” (2007).
# Where a SMILES comes first, the peptide text is derived from it. [ ]: non-standard residue; d: D form. Orn = NCCC[C@H](N)C(=O)O
# Assays:
# Staphylococcus aureus [1] = experiment: Antibacterial activity against methicillin-resistant Staphylococcus aureus ATCC 33592 in presence of 25 mg/L calcium by microdilution method; format: functional
# In short: (§1)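 CLSI broth microdilution in cation-adjusted Mueller-Hinton broth (CAMHB); compounds dissolved in CAMHB or a little DMSO then broth. Overnight cultures suspended in saline to 0.5 McFarland, diluted 1:100 in CAMHB and added to wells of diluted compound. Drug-free wells subcultured quantitatively for actual colony counts. Calcium at 25 or 50 mg/L as the line states.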
# Staphylococcus aureus [2] = experiment: Antibacterial activity against methicillin-susceptible Staphylococcus aureus ATCC 29213 in presence of 25 mg/L calcium by microdilution method; format: functional; in short: as §1
# Enterococcus faecalis [3] = experiment: Antibacterial activity against Enterococcus faecalis ATCC 29212 in presence of 25 mg/L calcium by microdilution method; format: functional; in short: as §1
# Escherichia coli [4] = experiment: Antibacterial activity against Escherichia coli ATCC 25922 in presence of 25 mg/L calcium by microdilution method; format: functional
# In short: (§2)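 CLSI broth microdilution MIC. Compounds dissolved in cation-adjusted Mueller-Hinton broth (CAMHB), or in a little DMSO then broth. Overnight cultures suspended in saline to 0.5 McFarland, diluted 1:100 in CAMHB, added to wells of diluted compound. Drug-free wells quantitatively subcultured to confirm actual colony counts. Calcium at 25 or 50 mg/L.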
# [5] = test system: Staphylococcus epidermidis; experiment: Antibacterial activity against methicillin-resistant Staphylococcus epidermidis MRL 19010 in presence of 25 mg/L calcium by microdilution method; format: functional; in short: as §1
# Enterococcus faecalis [6] = experiment: Antibacterial activity against vancomycin-resistant Enterococcus faecalis MRL 17001 in presence of 25 mg/L calcium by microdilution method; format: functional; in short: as §1
# Bacillus subtilis [7] = experiment: Antibacterial activity against Bacillus subtilis MRL 18734 in presence of 25 mg/L calcium by microdilution method; format: functional; in short: as §2
# Bacillus cereus [8] = experiment: Antibacterial activity against Bacillus cereus MRL 18731 in presence of 25 mg/L calcium by microdilution method; format: functional; in short: as §2
# Enterococcus faecalis [9] = experiment: Antibacterial activity against Enterococcus faecalis ATCC 29212 in presence of 50 mg/L calcium by microdilution method; format: functional; in short: as §1
# Escherichia coli [10] = experiment: Antibacterial activity against Escherichia coli ATCC 25922 in presence of 50 mg/L calcium by microdilution method; format: functional; in short: as §2
# [11] = test system: Staphylococcus epidermidis; experiment: Antibacterial activity against methicillin-resistant Staphylococcus epidermidis MRL 19010 in presence of 50 mg/L calcium by microdilution method; format: functional; in short: as §1
# Enterococcus faecalis [12] = experiment: Antibacterial activity against vancomycin-resistant Enterococcus faecalis MRL 17001 in presence of 50 mg/L calcium by microdilution method; format: functional; in short: as §1
# Bacillus subtilis [13] = experiment: Antibacterial activity against Bacillus subtilis MRL 18734 in presence of 50 mg/L calcium by microdilution method; format: functional
# In short: (§3)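 CLSI broth microdilution. Compounds dissolved in cation-adjusted Mueller-Hinton broth (CAMHB), or in a small amount of DMSO followed by broth. Overnight cultures suspended in saline to 0.5 McFarland, diluted 1:100 in CAMHB and added to wells of diluted compound. Drug-free wells subcultured quantitatively to give actual colony counts. Calcium tested at 50 mg/L, alongside the standard 25 mg/L.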
# Bacillus cereus [14] = experiment: Antibacterial activity against Bacillus cereus MRL 18731 in presence of 50 mg/L calcium by microdilution method; format: functional; in short: as §3
# Staphylococcus aureus [15] = experiment: microbe, parasite or virus in culture; settings: ATCC 33592
# Staphylococcus aureus [16] = experiment: microbe, parasite or virus in culture; settings: ATCC 29213
Structure (SMILES),MIC (Staphylococcus aureus [1]),MIC (Staphylococcus aureus [2]),MIC (Enterococcus faecalis [3]),MIC (Escherichia coli [4]),MIC [5],MIC (Enterococcus faecalis [6]),MIC (Bacillus subtilis [7]),MIC (Bacillus cereus [8]),MIC (Enterococcus faecalis [9]),MIC (Escherichia coli [10]),MIC [11],MIC (Enterococcus faecalis [12]),MIC (Bacillus subtilis [13]),MIC (Bacillus cereus [14]),MIC (Staphylococcus aureus [15]),MIC (Staphylococcus aureus [16])
CC(C)C[C@@H]1NC(=O)[C@H](CCCN)NC(=O)[C@H](C(C)C)NC(=O)[C@H](Cc2ccc(O)cc2)NC(=O)[C@H](CCC(N)=O)NC(=O)[C@H](CC(N)=O)NC(=O)[C@@H](Cc2ccccc2)NC(=O)[C@H](Cc2c(F)c(F)c(F)c(F)c2F)NC(=O)[C@@H]2CCCN2C(=O)[C@@H](Cc2ccccc2)NC1=O,16 µg/mL,8 µg/mL,4 µg/mL,> 256 µg/mL,8 µg/mL,8 µg/mL,4 µg/mL,4 µg/mL,–,–,–,–,–,–,–,–
CC(C)C[C@@H]1NC(=O)[C@H](CCCN)NC(=O)[C@H](C(C)C)NC(=O)[C@H](Cc2ccc(O)cc2)NC(=O)[C@H](CCC(N)=O)NC(=O)[C@H](CC(N)=O)NC(=O)[C@@H](Cc2ccccc2)NC(=O)[C@H](Cc2ccccc2)NC(=O)[C@@H]2CCCN2C(=O)[C@@H](Cc2ccccc2)NC1=O [TYROCIDINE A] (cyclo(F[dF]NQYV[Orn]L[dF]P)),32 µg/mL,32 µg/mL,16 µg/mL,> 128 µg/mL,16 µg/mL,16 µg/mL,16 µg/mL,16 µg/mL,–,–,–,–,–,–,–,–
CC(C)C[C@@H]1NC(=O)[C@H](CCCN)NC(=O)[C@H](C(C)C)NC(=O)[C@H](Cc2ccc(O)cc2)NC(=O)[C@H](CCC(N)=O)NC(=O)[C@H](CC(N)=O)NC(=O)[C@@H](CCCCN)NC(=O)[C@H](Cc2ccccc2)NC(=O)[C@@H]2CCCN2C(=O)[C@@H](Cc2ccccc2)NC1=O,64 µg/mL,32 µg/mL,64 µg/mL,128 µg/mL,32 µg/mL,32 µg/mL,16 µg/mL,64 µg/mL,–,–,–,–,–,–,–,–
CC(C)C[C@@H]1NC(=O)[C@H](CCCN)NC(=O)[C@H](C(C)C)NC(=O)[C@H](Cc2ccc(O)cc2)NC(=O)[C@H](CCCCN)NC(=O)[C@H](CC(N)=O)NC(=O)[C@@H](CCCCN)NC(=O)[C@H](Cc2ccccc2)NC(=O)[C@@H]2CCCN2C(=O)[C@@H](Cc2ccccc2)NC1=O,16 µg/mL,16 µg/mL,32 µg/mL,32 µg/mL,4 µg/mL,8 µg/mL,2 µg/mL,16 µg/mL,–,–,–,–,–,–,–,–
CCCCCCCCCC(=O)N[C@@H](Cc1c[nH]c2ccccc12)C(=O)N[C@H](CC(N)=O)C(=O)N[C@@H](CC(=O)O)C(=O)N[C@@H]1C(=O)NCC(=O)N[C@@H](CCCN)C(=O)N[C@@H](CC(=O)O)C(=O)N[C@H](C)C(=O)N[C@@H](CC(=O)O)C(=O)NCC(=O)N[C@H](CO)C(=O)N[C@@H]([C@H](C)CC(=O)O)C(=O)N[C@@H](CC(=O)c2ccccc2N)C(=O)O[C@@H]1C,1 µg/mL,1 µg/mL,1 µg/mL,> 128 µg/mL,1 µg/mL,2 µg/mL,1 µg/mL,0.5 µg/mL,1 µg/mL,> 128 µg/mL,0.5 µg/mL,1 µg/mL,0.25 µg/mL,0.25 µg/mL,0.25 µg/mL,0.25 µg/mL
